Laboratory results as given in ChEMBL document CHEMBL4308918, “Rational Design of Cell-Active Inhibitors of PARP10” (ACS Med Chem Lett, 2019).

Legend:
[1] = molecular target: T1, Protein mono-ADP-ribosyltransferase PARP10 (Homo sapiens, UniProt Q53GL7); assay: Inhibition of human PARP10 catalytic domain assessed as reduction in MARylation of His6-tagged SRPK2 substrate after 60 mins in presence of NAD+ by chemifluorescence assay
T1 sequence (Q53GL7 whole entry): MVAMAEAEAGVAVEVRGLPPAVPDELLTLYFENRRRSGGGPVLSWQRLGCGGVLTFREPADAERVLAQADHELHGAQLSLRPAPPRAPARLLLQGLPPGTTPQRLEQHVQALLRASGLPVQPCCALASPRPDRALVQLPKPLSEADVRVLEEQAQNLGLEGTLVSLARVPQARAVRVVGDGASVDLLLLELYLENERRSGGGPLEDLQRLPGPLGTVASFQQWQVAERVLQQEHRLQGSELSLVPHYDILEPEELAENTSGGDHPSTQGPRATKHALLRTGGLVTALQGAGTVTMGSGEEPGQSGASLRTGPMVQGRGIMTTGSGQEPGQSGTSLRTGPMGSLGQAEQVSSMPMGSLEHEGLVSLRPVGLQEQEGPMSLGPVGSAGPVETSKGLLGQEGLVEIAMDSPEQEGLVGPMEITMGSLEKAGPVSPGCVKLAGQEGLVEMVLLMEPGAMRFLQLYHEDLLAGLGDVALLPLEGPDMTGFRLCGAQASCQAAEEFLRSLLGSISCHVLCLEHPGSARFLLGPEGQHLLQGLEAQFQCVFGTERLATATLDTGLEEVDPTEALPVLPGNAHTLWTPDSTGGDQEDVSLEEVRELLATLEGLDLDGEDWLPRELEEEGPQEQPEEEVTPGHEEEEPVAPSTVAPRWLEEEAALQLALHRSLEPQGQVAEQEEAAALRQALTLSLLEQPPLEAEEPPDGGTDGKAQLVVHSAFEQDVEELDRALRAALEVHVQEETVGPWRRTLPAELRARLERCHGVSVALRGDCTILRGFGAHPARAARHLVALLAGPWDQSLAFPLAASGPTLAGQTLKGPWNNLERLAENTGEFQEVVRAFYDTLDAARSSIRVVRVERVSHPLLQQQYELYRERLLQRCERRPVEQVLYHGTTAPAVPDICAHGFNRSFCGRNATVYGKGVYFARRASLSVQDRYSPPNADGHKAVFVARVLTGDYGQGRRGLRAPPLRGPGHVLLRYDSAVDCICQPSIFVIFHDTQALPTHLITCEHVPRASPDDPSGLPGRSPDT

Homo sapiens [2] = species on record: Homo sapiens; assay: Selectivity ratio of IC50 for GFP-tagged human PARP6 short isoform expressed in HEK293T cells to IC50 for human PARP10 catalytic domain; assay type: cell-based
Summary of the method: (§1)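 Selectivity ratio is the IC50 for the given PARP divided by the IC50 for PARP10 catalytic domain. IC50s came from the 6-a-NAD+ SRPK2 plate assay or, for cell-expressed PARPs, the immunoprecipitation auto-MARylation assay.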

[3] = molecular target: T2, Protein mono-ADP-ribosyltransferase PARP10 (Homo sapiens) (UniProt Q53GL7); assay: Inhibition of GFP-tagged human PARP10 expressed in HEK293T cells assessed as reduction in auto-MARylation after 3 hrs by Western blot analysis; assay type: cell-based
T2 sequence (whole entry): T1 sequence (Q53GL7 whole entry)
Summary of the method: (§2)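 HEK293T cells transfected with GFP-PARP10 and treated with compound at 1−100 μM for 3 h. A Western blot using an ADP-ribose binding reagent detected PARP10 auto-MARylation and PARP10-mediated MARylation of high molecular weight targets.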

[4] = molecular target: T2, Protein mono-ADP-ribosyltransferase PARP10 (Homo sapiens); assay: Inhibition of human PARP10 catalytic domain assessed as reduction in auto-MARylation at 30 uM after 60 mins in presence of 6-a-NAD+ by chemiluminescent immunoprecipitation assay relative to control
Homo sapiens [5] = species on record: Homo sapiens; assay: Selectivity ratio of IC50 for full length human PARP1 to IC50 for human PARP10 catalytic domain; summary of the method: as §1
[6] = molecular target: T2, Protein mono-ADP-ribosyltransferase PARP10 (Homo sapiens); assay: Inhibition of GFP-tagged human PARP10 expressed in HEK293T cells assessed as reduction in high molecular weight target protein MARylation after 3 hrs by Western blot analysis; assay type: cell-based; summary of the method: as §2
[7] = Inhibition of GFP-tagged human PARP6 long isoform expressed in HEK293T cells assessed as reduction in auto-MARylation after 60 mins in presence of 6-a-NAD+ by chemiluminescent immunoprecipitation assay; assay type: cell-based
Homo sapiens [8] = species on record: Homo sapiens; assay: Selectivity ratio of IC50 for human PARP4 BRCT-catalytic domain (1 to 572 residues) to IC50 for human PARP10 catalytic domain; summary of the method: as §1
Homo sapiens [9] = species on record: Homo sapiens; assay: Selectivity ratio of IC50 for full length human PARP2 to IC50 for human PARP10 catalytic domain; summary of the method: as §1
Homo sapiens [10] = species on record: Homo sapiens; assay: Selectivity ratio of IC50 for GFP-tagged human PARP8 expressed in HEK293T cells to IC50 for human PARP10 catalytic domain; assay type: cell-based; summary of the method: as §1
[11] = Inhibition of GFP-tagged human PARP6 short isoform expressed in HEK293T cells assessed as reduction in auto-MARylation after 60 mins in presence of 6-a-NAD+ by chemiluminescent immunoprecipitation assay; assay type: cell-based
Homo sapiens [12] = species on record: Homo sapiens; assay: Selectivity ratio of IC50 for human PARP14 catalytic-WWE domain (1459 to 1801 residues) expressed in Escherichia coli BL21 to IC50 for human PARP10 catalytic domain; summary of the method: as §1
[13] = molecular target: T3, Protein mono-ADP-ribosyltransferase PARP16 (Homo sapiens, UniProt Q8N5Y8); assay: Inhibition of human transmembrane domain deficient His-SUMO-tagged PARP16 expressed in Escherichia coli BL21 assessed as reduction in MARylation of His6-tagged SRPK2 substrate after 60 mins in presence of 6-a-NAD+ by chemifluorescence assay
T3 sequence (Q8N5Y8 whole entry): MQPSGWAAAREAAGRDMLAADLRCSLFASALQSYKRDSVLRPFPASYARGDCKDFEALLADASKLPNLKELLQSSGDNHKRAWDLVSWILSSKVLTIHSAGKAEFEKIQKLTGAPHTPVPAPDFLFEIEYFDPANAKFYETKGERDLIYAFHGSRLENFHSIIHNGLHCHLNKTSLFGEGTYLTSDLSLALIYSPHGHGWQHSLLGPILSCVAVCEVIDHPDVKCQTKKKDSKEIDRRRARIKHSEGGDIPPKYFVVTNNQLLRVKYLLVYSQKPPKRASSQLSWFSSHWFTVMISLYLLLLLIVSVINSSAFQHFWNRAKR
Summary of the method: (§3)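 Recombinant enzyme was tested in a 96-well plate assay that monitors MARylation of the substrate SRPK2 with the clickable 6-a-NAD+.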

Homo sapiens [14] = species on record: Homo sapiens; assay: Selectivity ratio of IC50 for GFP-tagged human PARP6 long isoform expressed in HEK293T cells to IC50 for human PARP10 catalytic domain; assay type: cell-based; summary of the method: as §1
Homo sapiens [15] = species on record: Homo sapiens; assay: Selectivity ratio of IC50 for GFP-tagged human PARP12 expressed in HEK293T cells to IC50 for human PARP10 catalytic domain; assay type: cell-based; summary of the method: as §1
Homo sapiens [16] = species on record: Homo sapiens; assay: Selectivity ratio of IC50 for human PARP7 to IC50 for human PARP10 catalytic domain; summary of the method: as §1
Homo sapiens [17] = species on record: Homo sapiens; assay: Selectivity ratio of IC50 for human PARP5B catalytic domain (1 to 572 residues) to IC50 for human PARP10 catalytic domain; summary of the method: as §1
Homo sapiens [18] = species on record: Homo sapiens; assay: Selectivity ratio of IC50 for human transmembrane domain deficient His-SUMO-tagged PARP16 expressed in Escherichia coli BL21 to IC50 for human PARP10 catalytic domain; summary of the method: as §1
Homo sapiens [19] = species on record: Homo sapiens; assay: Selectivity ratio of IC50 for human PARP15 catalytic domain to IC50 for human PARP10 catalytic domain; summary of the method: as §1
[20] = molecular target: Protein mono-ADP-ribosyltransferase PARP4 (Homo sapiens, UniProt Q9UKK3); assay: Inhibition of human PARP4 BRCT-catalytic domain (1 to 572 residues) assessed as reduction in MARylation of SRPK2 substrate after 60 mins in presence of 6-a-NAD+ by chemifluorescence assay; summary of the method: as §3
[21] = molecular target: T4, Protein mono-ADP-ribosyltransferase TIPARP (Homo sapiens, UniProt Q7Z3E1); assay: Inhibition of human PARP7 assessed as reduction in MARylation of SRPK2 substrate after 60 mins in presence of 6-a-NAD+ by chemifluorescence assay; summary of the method: as §3
T4 sequence (Q7Z3E1 whole entry): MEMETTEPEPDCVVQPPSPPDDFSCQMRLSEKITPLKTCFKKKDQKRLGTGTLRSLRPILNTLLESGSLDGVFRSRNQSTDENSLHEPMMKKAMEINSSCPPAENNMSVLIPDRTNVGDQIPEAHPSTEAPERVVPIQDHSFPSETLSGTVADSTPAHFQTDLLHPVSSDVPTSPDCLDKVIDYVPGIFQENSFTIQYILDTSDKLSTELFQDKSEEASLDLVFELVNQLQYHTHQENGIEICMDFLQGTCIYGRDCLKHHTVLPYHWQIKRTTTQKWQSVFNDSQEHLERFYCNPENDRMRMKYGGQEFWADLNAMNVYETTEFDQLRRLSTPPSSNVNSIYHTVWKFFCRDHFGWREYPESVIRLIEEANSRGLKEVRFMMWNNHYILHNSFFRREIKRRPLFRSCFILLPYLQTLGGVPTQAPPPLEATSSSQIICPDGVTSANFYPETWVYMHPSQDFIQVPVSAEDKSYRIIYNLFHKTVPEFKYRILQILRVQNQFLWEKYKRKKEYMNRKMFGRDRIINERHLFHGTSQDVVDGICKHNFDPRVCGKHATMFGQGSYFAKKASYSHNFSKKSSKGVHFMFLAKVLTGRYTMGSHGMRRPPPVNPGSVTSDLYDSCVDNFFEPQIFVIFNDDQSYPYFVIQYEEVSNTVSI

Homo sapiens [22] = species on record: Homo sapiens; assay: Selectivity ratio of IC50 for full length human PARP3 to IC50 for human PARP10 catalytic domain; summary of the method: as §1
[23] = Aqueous solubility of the compound; assay type: physicochemical; conditions: buffer

Protein mono-ADP-ribosyltransferase PARP4, sequence (Q9UKK3 whole entry, the tested form may be a part): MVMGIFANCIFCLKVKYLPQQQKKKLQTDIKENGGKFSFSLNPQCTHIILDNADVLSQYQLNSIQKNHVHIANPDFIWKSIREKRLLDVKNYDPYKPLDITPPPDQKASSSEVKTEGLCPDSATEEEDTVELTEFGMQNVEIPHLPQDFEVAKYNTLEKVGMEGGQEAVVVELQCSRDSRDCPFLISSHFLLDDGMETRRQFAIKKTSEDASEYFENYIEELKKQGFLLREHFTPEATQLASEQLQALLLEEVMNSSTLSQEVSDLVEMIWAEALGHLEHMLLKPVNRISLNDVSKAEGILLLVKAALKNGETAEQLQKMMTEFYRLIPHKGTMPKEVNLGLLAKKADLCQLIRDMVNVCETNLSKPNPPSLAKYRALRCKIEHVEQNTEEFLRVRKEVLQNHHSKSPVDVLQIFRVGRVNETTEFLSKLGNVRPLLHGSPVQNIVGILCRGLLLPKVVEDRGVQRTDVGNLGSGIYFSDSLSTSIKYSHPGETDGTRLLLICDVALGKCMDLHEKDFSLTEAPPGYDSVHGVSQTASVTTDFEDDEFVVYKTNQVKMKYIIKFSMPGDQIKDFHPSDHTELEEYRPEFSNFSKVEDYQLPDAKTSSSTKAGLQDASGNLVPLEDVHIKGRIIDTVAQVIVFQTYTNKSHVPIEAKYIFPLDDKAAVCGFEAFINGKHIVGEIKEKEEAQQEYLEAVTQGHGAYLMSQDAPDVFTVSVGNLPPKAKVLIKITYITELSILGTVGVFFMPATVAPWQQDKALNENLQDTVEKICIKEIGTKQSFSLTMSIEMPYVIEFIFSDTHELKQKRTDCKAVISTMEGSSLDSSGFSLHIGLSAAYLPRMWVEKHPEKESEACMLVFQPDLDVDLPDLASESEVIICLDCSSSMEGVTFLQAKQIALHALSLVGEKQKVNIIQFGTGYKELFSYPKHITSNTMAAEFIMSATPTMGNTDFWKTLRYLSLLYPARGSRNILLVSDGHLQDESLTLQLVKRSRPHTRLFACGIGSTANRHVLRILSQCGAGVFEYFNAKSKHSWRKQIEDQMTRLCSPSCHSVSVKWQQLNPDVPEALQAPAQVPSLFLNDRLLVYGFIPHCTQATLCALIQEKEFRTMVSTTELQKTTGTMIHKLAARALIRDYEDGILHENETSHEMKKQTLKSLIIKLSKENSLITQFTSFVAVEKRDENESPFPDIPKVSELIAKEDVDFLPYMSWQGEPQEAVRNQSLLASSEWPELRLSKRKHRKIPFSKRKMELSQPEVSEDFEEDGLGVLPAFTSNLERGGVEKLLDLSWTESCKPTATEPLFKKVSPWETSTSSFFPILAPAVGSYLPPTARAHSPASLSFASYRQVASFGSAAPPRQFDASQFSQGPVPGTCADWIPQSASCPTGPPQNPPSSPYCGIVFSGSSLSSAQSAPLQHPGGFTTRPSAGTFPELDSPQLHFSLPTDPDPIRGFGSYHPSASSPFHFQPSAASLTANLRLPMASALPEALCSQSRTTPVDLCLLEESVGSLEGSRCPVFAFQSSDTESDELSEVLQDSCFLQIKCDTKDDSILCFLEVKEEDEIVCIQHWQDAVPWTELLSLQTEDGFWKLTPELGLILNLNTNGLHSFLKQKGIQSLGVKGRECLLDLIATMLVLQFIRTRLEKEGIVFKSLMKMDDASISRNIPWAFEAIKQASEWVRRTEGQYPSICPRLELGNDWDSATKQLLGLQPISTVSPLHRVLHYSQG

With `CC(=O)c1cccc(-c2ccc3c(c2)CCNC3=O)c1` as the molecule, how does the IC50 [1] read?
Its IC50 is 1600 nM.

For `Cc1c(-c2cncc(F)c2)ccc2c1CCNC2=O`, which IC50 [1] is on record?
Its IC50 is 2200 nM.

Which IC50 [1] does the source give for `Cc1c(-c2cncc(C(F)(F)F)c2)ccc2c1CCNC2=O` here?
Its IC50 is 2700 nM.

With `Cc1c(-c2cccnc2)ccc2c1CCNC2=O` as the molecule, how does the IC50 [1] read?
The IC50 was 2500 nM.

With `O=C1NCCc2cc(Cc3ccccc3)ccc21` as the molecule, how does the IC50 [1] read?
Its IC50 is greater than 50000 nM.

Which results are given for `Cc1c(-c2ccnc(C(F)(F)F)c2)ccc2c1CCNC2=O`?
Ratio IC50 (Homo sapiens [2]): > 10; inhibition [3]: Dose-dependent effect; inhibition [4]: 80%; Ratio IC50 (Homo sapiens [5]): > 37; inhibition [6]: Dose-dependent effect; IC50 [7]: > 30000 nM; Ratio IC50 (Homo sapiens [8]): > 37; IC50 [1]: 1800 nM; Ratio IC50 (Homo sapiens [9]): > 37; Ratio IC50 (Homo sapiens [10]): > 10; IC50 [11]: > 30000 nM; Ratio IC50 (Homo sapiens [12]): 22; IC50 [13]: 6700 nM; Ratio IC50 (Homo sapiens [14]): > 10; Ratio IC50 (Homo sapiens [15]): > 10; Ratio IC50 (Homo sapiens [16]): 7; Ratio IC50 (Homo sapiens [17]): > 37; Ratio IC50 (Homo sapiens [18]): 2.5; Ratio IC50 (Homo sapiens [19]): 23; IC50 [20]: > 100000 nM; IC50 [21]: 19000 nM; Ratio IC50 (Homo sapiens [22]): > 37

Which IC50 [1] does the source give for `Cc1c(-c2ccc3[nH]ccc3c2)ccc2c1CCNC2=O` here?
Its IC50 is 1100 nM.

For `O=C1NCCc2cc(Br)ccc21`, which IC50 [1] is on record?
The IC50 was 17100 nM.

Which IC50 [1] does the source give for `O=C1NCCc2c1cccc2-c1ccccc1` here?
Its IC50 is 35000 nM.

Which IC50 [1] does the source give for `Cc1c(-c2cnc3[nH]ccc3c2)ccc2c1CCNC2=O` here?
Its IC50 is 710 nM.

For `O=C1NCCc2cc(-c3cccc(F)c3)ccc21`, which IC50 [1] is on record?
The IC50 was 1400 nM.

Which IC50 [1] does the source give for `Cc1c(-c2ccccc2)ccc2c1CCNC2=O` here?
Its IC50 is 1600 nM.

What about the solubility [23] of the same molecule?
Its solubility is “Insoluble”.

Which IC50 [1] does the source give for `Cc1ccc2c(c1)CCNC2=O` here?
Its IC50 is 33100 nM.
